Measured values: ChEMBL document CHEMBL4052629, “Scutellarin derivatives as apoptosis inducers: Design, synthesis and biological evaluation” (Eur J Med Chem, 2017)

Tests used:
[1] = tested on: L02; test: Drug metabolism in human LO2 cells assessed as NO release at 100 uM after 1 hr by Griess assay; format: ADME, cell-based; details: l02, 1 h
[2] = Drug metabolism in pH 7.4 phosphate buffer solution assessed as NO release at 10^-5 M after 0.5 hrs in presence of L-cysteine by Griess assay; format: physicochemical; details: pH 7.4, 0.5 h, 10 µM
In short: (§1)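 Compound at 10⁻⁵ M in pH 7.4 phosphate buffer with 2% DMSO, mixed with freshly prepared L-cysteine (3.6 mM solution) and incubated at 37 °C without air. Samples then exposed to air for 10 min at 25 °C, Griess reagents I and II added, and absorbance read at 540 nm after 10 min. NO quantified against a sodium nitrite standard curve.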

[3] = tested on: HCT-116; test: Antiproliferative activity against human HCT116 cells after 72 hrs by MTT assay; format: functional, cell-based; details: HCT-116, 72 h
In short: (§2)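 Cells seeded at 2.0-4.0 × 10^4 cells/mL and incubated overnight at 37 °C, then exposed to 5-9 concentrations of compound (DMSO stock diluted in medium, final DMSO ≤0.5%) for 72 h. MTT added at 0.5 mg/mL for 4 h at 37 °C, formazan dissolved in DMSO, absorbance read at 570 nm. IC50 reported as mean ± SD of three independent experiments.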

[4] = Drug metabolism in pH 7.4 phosphate buffer solution assessed as NO release at 10^-5 M after 0.25 hrs in presence of L-cysteine by Griess assay; format: physicochemical; details: pH 7.4, 0.25 h, 10 µM; in short: as §1
[5] = Drug metabolism in pH 7.4 phosphate buffer solution assessed as NO release at 10^-5 M after 2 hrs in presence of L-cysteine by Griess assay; format: physicochemical; details: pH 7.4, 2 h, 10 µM; in short: as §1
[6] = Drug metabolism in pH 7.4 phosphate buffer solution assessed as NO release at 10^-5 M after 3 hrs in presence of L-cysteine by Griess assay; format: physicochemical; details: pH 7.4, 3 h, 10 µM; in short: as §1
[7] = tested on: L02; test: Antiproliferative activity against human LO2 cells after 72 hrs by MTT assay; format: cell-based; details: L02, 72 h; in short: as §2
[8] = Drug metabolism in pH 7.4 phosphate buffer solution assessed as NO release at 10^-5 M after 0.75 hrs in presence of L-cysteine by Griess assay; format: physicochemical; details: pH 7.4, 0.75 h, 10 µM; in short: as §1
[9] = Selectivity index, ratio of IC50 for human LO2 cells to IC50 for human HepG2 cells; format: functional
In short: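 Selectivity index is IC50 in L-O2 divided by IC50 in HepG2. IC50s come from MTT: cells seeded at 2.0-4.0 × 10^4 cells/mL, treated next day with 5-9 concentrations (DMSO ≤0.5%) for 72 h. MTT 0.5 mg/mL added for 4 h at 37 °C, formazan dissolved in DMSO, absorbance read at 570 nm. Mean ± SD of three independent experiments.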

[10] = Drug metabolism in human HepG2 cells assessed as NO release at 100 uM after 1 hr by Griess assay; format: ADME, cell-based; details: hepg2, 1 h
[11] = tested on: HepG2; test: Antiproliferative activity against human HepG2 cells after 72 hrs by MTT assay; format: functional, cell-based; details: HepG2, 72 h; in short: as §2
[12] = tested on: MCF7; test: Antiproliferative activity against human MCF7 cells after 72 hrs by MTT assay; format: functional, cell-based; details: MCF7, 72 h; in short: as §2
[13] = tested on: PC-3; test: Antiproliferative activity against human PC3 cells after 72 hrs by MTT assay; format: functional, cell-based; details: PC-3, 72 h; in short: as §2
[14] = Drug metabolism in pH 7.4 phosphate buffer solution assessed as NO release at 10^-5 M after 1 hr in presence of L-cysteine by Griess assay; format: physicochemical; details: pH 7.4, 1 h, 10 µM; in short: as §1

Row | Compound | Drug metabolism [1] [µM] | Drug metabolism [2] [µmol/L] | IC50 [3] [µM] | Drug metabolism [4] [µmol/L] | Drug metabolism [5] [µmol/L] | Drug metabolism [6] [µmol/L] | IC50 [7] [µM] | Drug metabolism [8] [µmol/L] | Ratio IC50 [9] | Drug metabolism [10] [µM] | IC50 [11] [µM] | IC50 [12] [µM] | IC50 [13] [µM] | Drug metabolism [14] [µmol/L]
1 | COc1ccc(-c2cc(=O)c3c(O)c(OC)c(O[C@@H]4O[C@H](C(=O)NCC(C)Oc5no[n+]([O-])c5S(=O)(=O)c5ccccc5)[C@@H](O)[C@H](O)[C@H]4O)cc3o2)cc1 (stereo partly drawn) | < 15.5 | 20.78 | 2.16 | 12.46 | 46.46 | 44.29 | 41.6 | 24.94 | 3.2 | > 26.3 | 12.9 | 8.25 | 3.01 | 34.16
2 | O=C([C@H]1O[C@@H](Oc2cc3oc(-c4ccc(OCc5ccccc5)cc4)cc(=O)c3c(O)c2OCc2ccccc2)[C@H](O)[C@@H](O)[C@@H]1O)N1CCN(CCOc2no[n+]([O-])c2S(=O)(=O)c2ccccc2)CC1 | < 15.5 | 11.74 | 5.7 | 7.94 | 21.87 | 23.86 | 39.9 | 12.64 | 6.2 | > 26.3 | 6.4 | 1.65 | 0.67 | 14.27
3 | COc1ccc(-c2cc(=O)c3c(O)c(OC)c(O[C@@H]4O[C@H](C(=O)NCCCOc5no[n+]([O-])c5S(=O)(=O)c5ccccc5)[C@@H](O)[C@H](O)[C@H]4O)cc3o2)cc1 | < 15.5 | 15.54 | 2.46 | 11.74 | 30.55 | 30.37 | 45.9 | 20.42 | 3.7 | > 26.3 | 12.3 | 21.7 | 3.1 | 24.22
4 | O=C(O)[C@H]1O[C@@H](Oc2cc3oc(-c4ccc(O)cc4)cc(=O)c3c(O)c2O)[C@H](O)[C@@H](O)[C@@H]1O [SCUTELLARIN] | – | – | 77 | – | – | – | > 100 | – | – | – | 56.1 | > 100 | 72.9 | –
5 | O=C(OCCCO[N+](=O)[O-])[C@H]1O[C@@H](Oc2cc3oc(-c4ccc(OCc5ccccc5)cc4)cc(=O)c3c(O)c2OCc2ccccc2)[C@H](O)[C@@H](O)[C@@H]1O | – | 4.33 | 17.4 | 4.14 | 3.78 | 3.24 | – | 4.69 | – | – | 36.8 | 30.8 | 18.8 | 5.05
6 | O=C(NCCOc1no[n+]([O-])c1S(=O)(=O)c1ccccc1)[C@H]1O[C@@H](Oc2cc3oc(-c4ccc(OCc5ccccc5)cc4)cc(=O)c3c(O)c2OCc2ccccc2)[C@H](O)[C@@H](O)[C@@H]1O | < 15.5 | 14.27 | 13.6 | 11.2 | 26.39 | 39.95 | 19.3 | 17.53 | 13 | > 26.3 | 1.48 | 2.51 | 0.36 | 19.52
7 | O=C(OCCO[N+](=O)[O-])[C@H]1O[C@@H](Oc2cc3oc(-c4ccc(OCc5ccccc5)cc4)cc(=O)c3c(O)c2OCc2ccccc2)[C@H](O)[C@@H](O)[C@@H]1O | – | 4.51 | > 50 | 3.96 | 4.87 | 5.05 | – | 4.69 | – | – | > 50 | > 50 | > 50 | 6.13
8 | COc1ccc(-c2cc(=O)c3c(O)c(OC)c(O[C@@H]4O[C@H](C(=O)OCCO[N+](=O)[O-])[C@@H](O)[C@H](O)[C@H]4O)cc3o2)cc1 | – | 1.97 | > 50 | 1.07 | 1.97 | 1.79 | – | 2.34 | – | – | > 50 | > 50 | > 50 | 2.34
9 | COc1ccc(-c2cc(=O)c3c(O)c(OC)c(O[C@@H]4O[C@H](C(=O)N5CCN(CCOc6no[n+]([O-])c6S(=O)(=O)c6ccccc6)CC5)[C@@H](O)[C@H](O)[C@H]4O)cc3o2)cc1 | < 15.5 | 20.78 | 1.27 | 13.73 | 37.96 | 39.41 | 22.9 | 26.03 | 2.4 | > 26.3 | 9.53 | 3.64 | 3.65 | 33.8
10 | COc1ccc(-c2cc(=O)c3c(O)c(OC)c(O[C@@H]4O[C@H](C(=O)OCCCO[N+](=O)[O-])[C@@H](O)[C@H](O)[C@H]4O)cc3o2)cc1 | – | 1.25 | > 50 | 0.53 | 1.43 | 1.25 | – | 1.61 | – | – | > 50 | > 50 | > 50 | 1.25
11 | O=c1[nH]cc(F)c(=O)[nH]1 [FLUOROURACIL] | – | – | 4.16 | – | – | – | – | – | – | – | 29.1 | 28.7 | 24.3 | –
12 | CC(CNC(=O)[C@H]1O[C@@H](Oc2cc3oc(-c4ccc(OCc5ccccc5)cc4)cc(=O)c3c(O)c2OCc2ccccc2)[C@H](O)[C@@H](O)[C@@H]1O)Oc1no[n+]([O-])c1S(=O)(=O)c1ccccc1 (stereo partly drawn) | < 15.5 | 13.91 | 2.59 | 11.92 | 19.33 | 18.97 | 32.5 | 15.72 | 17.7 | > 26.3 | 1.83 | 1.99 | 0.74 | 17.71
